Measurements collected from several papers.
Each line is one published result; the experiments were not run side by side.
Target: Serine/threonine-protein kinase 32C (STK32C, Homo sapiens, UniProt Q86UX6)

Structure (SMILES) | test | setting | measurement | value
CCCCC(=O)Nc1ccc(-c2ccc3ncn(CCC)c(=O)c3c2)cn1 | binding, competition with immobilised ligand | 0.5 µM | remaining binding | 92%
Cc1ccc(NC(=O)c2ccnc(C(F)(F)F)c2)cc1-c1cc(OCCO)nc(N2CCOCC2)c1 | binding | 1 µM | remaining binding | 100%
C=CC(=O)N1CCC[C@@H](n2nc(-c3ccc(Oc4ccccc4)cc3)c3c(N)ncnc32)C1 | enzyme activity, inhibitor | 1 µM | inhibition | 14%
N#Cc1ccc(NC(=O)Nc2ccccc2)cc1 | cell-free assay, competition with immobilised ligand | 25 µM | remaining binding | 77%
Cc1cc(O)c(-c2ccc([C@@H](C)CN(C)C)cc2)c2c1[nH]c(=O)c1sccc12 | enzyme activity, inhibitor | 0.1 µM, lysate | inhibition | -1.49%
C[C@H]1CC[C@H](n2c3cnccc3c3cnc(Nc4ccc5c(n4)CCN(C(=O)CO)C5)nc32)CC1 | cell-free assay | 1 µM | remaining signal | 100%
CC(C)S(=O)(=O)c1ccc2nccc(Nc3ccc4sc(C5CCCC5)nc4c3)c2c1 | enzyme activity, inhibitor | 1 µM | activity vs control | 102%
CO[C@@H]1[C@H](N(C)C(=O)c2ccccc2)C[C@H]2O[C@]1(C)n1c3ccccc3c3c4c(c5c6ccccc6n2c5c31)C(=O)NC4 | enzyme activity, inhibitor | 1 µM | inhibition | 0%
COc1ccc2oc(-c3ccc4nc(N)oc4c3)c/c(=N\c3ccccc3NC(=O)CCN)c2c1 | binding | 1 µM | remaining binding | 100%
C#Cc1cnc(Nc2ccnc(CO)c2)nc1Nc1ccccc1S(C)(=O)=NC#N (stereo not shown) | cell-free assay | 1 µM | remaining signal | 100%
